Assay results collected from several papers.
Lines come from different studies, so protocols differ.

| SMILES | host | matrix | route | dose | time | setting | concentration |
| --- | --- | --- | --- | --- | --- | --- | --- |
| CCOC(=O)[C@@]12C[C@@H]1[C@@H](n1ccc3c(NC)nc(C#Cc4ccc(Cl)s4)nc31)[C@H](O)[C@@H]2O | male Sprague-Dawley rat | plasma | oral | 3 mg/kg | 30 min | – | 48.4 ng/mL |
| COc1nc(-c2cc(C)c(N[C@@H](C)c3cc(F)cc(F)c3)nn2)ccc1-n1cnc(C)c1 | male Sprague-Dawley rat | CSF | oral | 5 mg/kg | 4 h | multiple doses, once daily | 15.3 ng/mL |
| Cc1noc(C)c1Cn1cc(N2C(=O)N(Cc3cccc(O)c3)C(C)(C)C2=O)cn1 | male Sprague-Dawley rat | plasma | oral | 100 mg/kg | 24 h | single dose | 0 ng/mL |
| CCCOc1ccc(OC)c(F)c1C(=O)c1ccc(C(=O)N[C@@H]2CNC[C@H]2NC(=O)c2ccc3[nH]ncc3c2)cc1 | rat | plasma | intravenous | 559 µg | 10 min | single dose | 470 ng/mL |
| CCc1cc(-c2noc(-c3cc(OC)nc(C4CCCC4)c3)n2)cc(C)c1OC[C@@H](O)CO | Wistar rat | plasma | oral | 3 mg/kg | 3 h | single dose | 235 ng/mL |
| Cc1noc(C)c1Cn1cc(N2C(=O)CN(Cc3cccc(O)c3)C2=O)cn1 | male Sprague-Dawley rat | plasma | oral | 100 mg/kg | 4 h | – | 42.5 ng/mL |
| Cc1ccc(-c2cc(C(F)(F)F)nn2-c2ccc(S(N)(=O)=O)cc2)cc1 | male Sprague-Dawley rat | plasma | oral | 20 mg/kg | 8 h | – | 910 nM |
| COc1cccc(-c2n[nH]c(SCc3ccccn3)n2)c1OC | male Sprague-Dawley rat | plasma | oral | 10 mg/kg | 1 h | single dose | 10400 ng/mL |
| COc1ccc2c(=O)n(C)c(-c3ccccc3)nc2c1 | male Sprague-Dawley rat | lung | oral | 30 mg/kg | 30 min | – | 2.5 ng/mL |
